Measurements reported in ChEMBL document CHEMBL4402566, “2-Substituted α,β-Methylene-ADP Derivatives: Potent Competitive Ecto-5'-nucleotidase (CD73) Inhibitors with Variable Binding Modes” (J Med Chem, 2020).
Activity calls are given as the source filed them. No cut-off for these calls is given here.

Experiments:
[1] = biological target: T1, 5'-nucleotidase (Rattus norvegicus, UniProt P21588); assay: Inhibition of purified recombinant soluble rat CD73 expressed in Sf9 cells [3H]AMP as substrate incubated for 25 mins by scintillation counting method
T1 sequence (P21588 whole entry): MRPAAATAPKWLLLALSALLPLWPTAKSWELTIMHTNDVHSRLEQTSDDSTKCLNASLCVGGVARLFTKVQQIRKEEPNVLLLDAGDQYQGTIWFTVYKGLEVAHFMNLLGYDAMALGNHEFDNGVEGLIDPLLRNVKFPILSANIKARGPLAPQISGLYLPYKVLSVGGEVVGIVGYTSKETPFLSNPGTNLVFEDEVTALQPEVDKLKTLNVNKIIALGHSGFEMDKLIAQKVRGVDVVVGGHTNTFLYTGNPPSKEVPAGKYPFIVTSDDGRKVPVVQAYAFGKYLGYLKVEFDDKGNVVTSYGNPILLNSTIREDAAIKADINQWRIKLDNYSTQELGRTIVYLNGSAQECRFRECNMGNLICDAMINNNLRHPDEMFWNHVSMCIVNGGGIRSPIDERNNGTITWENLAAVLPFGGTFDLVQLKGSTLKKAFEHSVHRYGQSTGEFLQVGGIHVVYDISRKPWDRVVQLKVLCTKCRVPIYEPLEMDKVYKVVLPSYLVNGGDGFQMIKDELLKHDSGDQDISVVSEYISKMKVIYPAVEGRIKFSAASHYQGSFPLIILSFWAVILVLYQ
Method in brief: (§1)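 Radiometric CD73 assay in 25 mM Tris, 140 mM NaCl, 25 mM NaH2PO4, pH 7.4. Enzyme per vial: rat CD73 1.63 ng, human CD73 0.365 ng, MDA-MB-231 membranes 7.4 ng protein. […] 25 min at 37 °C, shaking. Stopped with cold LaCl3/sodium acetate pH 4.0 to precipitate substrate. Filtrate counted by scintillation. Full curves; Ki from IC50 via Cheng–Prusoff.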

[2] = biological target: T2, 5'-nucleotidase (Homo sapiens, UniProt P21589); assay: Inhibition of native CD73 in human MDA-MB-231 cell membrane preparations [3H]AMP as substrate incubated for 25 mins by scintillation counting method; format: cell membranes; method in brief: as §1
[3] = biological target: T2, 5'-nucleotidase; assay: Inhibition of purified recombinant soluble human CD73 expressed in Sf9 cells [3H]AMP as substrate incubated for 25 mins by scintillation counting method; method in brief: as §1
[4] = Selectivity index, ratio of Ki for inhibition of purified recombinant soluble rat CD73 expressed in Sf9 cells to Ki for inhibition of purified recombinant soluble human CD73 expressed in Sf9 cells
[5] = biological target: T3, Ectonucleotide pyrophosphatase/phosphodiesterase family member 1 (Homo sapiens) (UniProt P22413); assay: Inhibition of human recombinant NPP1 at 10 uM using p-nitrophenyl thymidine monophosphate substrate incubated for 30 mins by colorimetry
T3 sequence (whole entry): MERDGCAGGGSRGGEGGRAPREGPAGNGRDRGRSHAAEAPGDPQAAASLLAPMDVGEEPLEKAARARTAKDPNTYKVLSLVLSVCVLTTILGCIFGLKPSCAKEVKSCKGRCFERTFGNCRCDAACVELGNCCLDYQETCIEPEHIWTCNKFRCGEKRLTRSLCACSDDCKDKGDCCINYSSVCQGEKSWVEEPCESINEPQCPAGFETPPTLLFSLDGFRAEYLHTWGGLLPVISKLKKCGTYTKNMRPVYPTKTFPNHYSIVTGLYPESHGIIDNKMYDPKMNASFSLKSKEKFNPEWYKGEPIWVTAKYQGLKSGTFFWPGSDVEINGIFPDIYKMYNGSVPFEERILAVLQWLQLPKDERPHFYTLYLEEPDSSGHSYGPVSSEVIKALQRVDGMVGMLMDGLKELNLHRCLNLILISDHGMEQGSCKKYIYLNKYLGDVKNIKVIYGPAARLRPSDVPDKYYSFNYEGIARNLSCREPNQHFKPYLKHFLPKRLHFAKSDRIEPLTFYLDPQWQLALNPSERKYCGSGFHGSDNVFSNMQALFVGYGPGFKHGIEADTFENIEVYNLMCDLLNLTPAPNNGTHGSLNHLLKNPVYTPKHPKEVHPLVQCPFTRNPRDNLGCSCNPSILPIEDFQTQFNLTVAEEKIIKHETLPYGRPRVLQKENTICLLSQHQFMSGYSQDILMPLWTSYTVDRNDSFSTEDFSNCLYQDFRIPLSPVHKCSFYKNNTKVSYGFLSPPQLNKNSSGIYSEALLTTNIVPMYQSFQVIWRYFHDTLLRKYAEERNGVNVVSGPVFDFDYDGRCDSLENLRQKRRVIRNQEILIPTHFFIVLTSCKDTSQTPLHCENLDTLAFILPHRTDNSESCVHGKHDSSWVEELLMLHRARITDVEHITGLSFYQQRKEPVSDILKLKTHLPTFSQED

[6] = biological target: P2Y purinoceptor 1 (Homo sapiens) (UniProt P47900); assay: Activation of recombinant human P2Y1 receptor expressed in human 1321N1 cells assessed as stimulation of calcium mobilization at 10 uM by fluorescence based assay; format: functional, cell-based
[7] = biological target: Autotaxin (Homo sapiens) (UniProt Q13822); assay: Inhibition of human recombinant NPP2 at 10 uM using p-nitrophenyl thymidine monophosphate substrate incubated for 30 mins by colorimetry
[8] = biological target: T4, Ectonucleotide pyrophosphatase/phosphodiesterase family member 3 (Homo sapiens) (UniProt O14638); assay: Inhibition of human recombinant NPP3 at 10 uM using p-nitrophenyl thymidine monophosphate substrate incubated for 30 mins by colorimetry
T4 sequence (whole entry): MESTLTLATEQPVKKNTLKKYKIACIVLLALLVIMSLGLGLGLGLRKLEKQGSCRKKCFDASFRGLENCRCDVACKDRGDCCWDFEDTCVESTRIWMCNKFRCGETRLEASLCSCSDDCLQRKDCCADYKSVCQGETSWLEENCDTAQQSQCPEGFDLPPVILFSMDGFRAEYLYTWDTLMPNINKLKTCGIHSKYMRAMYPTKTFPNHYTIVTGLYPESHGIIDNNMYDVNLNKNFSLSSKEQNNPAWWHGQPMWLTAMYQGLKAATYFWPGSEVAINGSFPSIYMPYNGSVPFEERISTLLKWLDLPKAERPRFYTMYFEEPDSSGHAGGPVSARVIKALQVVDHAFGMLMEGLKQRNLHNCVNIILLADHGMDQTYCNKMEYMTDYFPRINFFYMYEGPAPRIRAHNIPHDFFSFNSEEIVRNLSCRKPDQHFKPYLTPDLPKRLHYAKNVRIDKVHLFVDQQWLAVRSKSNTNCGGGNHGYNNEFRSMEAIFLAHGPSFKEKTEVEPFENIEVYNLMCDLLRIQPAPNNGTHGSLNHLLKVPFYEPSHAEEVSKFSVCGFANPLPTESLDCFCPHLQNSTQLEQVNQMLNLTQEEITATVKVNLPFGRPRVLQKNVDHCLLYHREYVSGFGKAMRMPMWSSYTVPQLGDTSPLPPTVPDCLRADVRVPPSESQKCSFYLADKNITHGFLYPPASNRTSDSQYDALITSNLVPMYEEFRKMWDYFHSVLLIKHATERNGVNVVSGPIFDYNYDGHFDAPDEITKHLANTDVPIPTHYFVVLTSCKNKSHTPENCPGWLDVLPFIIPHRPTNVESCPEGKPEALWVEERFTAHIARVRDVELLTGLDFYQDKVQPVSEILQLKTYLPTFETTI

[9] = biological target: P2Y purinoceptor 12 (Homo sapiens) (UniProt Q9H244); assay: Activation of recombinant human P2Y12 receptor expressed in CHOK1 cells assessed as stimulation of beta-arrestin recruitment at 10 uM incubated for 90 mins by luminescence based assay
[10] = Metabolic stability in rat liver microsomes assessed as intact compound level at 200 uM after 2 hrs in presence of NADPH regenerative system at 37 degC by LC-MS analysis; format: ADME, Microsome; details: read-out: Stability
[11] = Drug metabolism in rat liver microsomes at 200 uM after 2 hrs in presence of NADPH regenerative system at 37 degC by LC-MS analysis; format: ADME, Microsome; details: read-out: Drug metabolism
[12] = Metabolic stability in human blood plasma assessed as compound degradation at 200 uM incubated for 5 hrs at 37 degC by LC-MS analysis; format: ADME, cell-free; details: read-out: Drug degradation
Method in brief: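 Human plasma from healthy donors added to aqueous compound solution, 200 μM final. Incubated at 37 °C for 5 h. Supernatants analysed by LC-MS as percentage of compound remaining over time. Three separate experiments, each in duplicate.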

[13] = biological target: T1, 5'-nucleotidase; assay: Inhibition of rat CD73
Method in brief: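 Recombinant soluble rat CD73 expressed in Sf9 insect cells (1.63 ng per vial). Buffer was 25 mM Tris, 140 mM NaCl, 25 mM NaH2PO4, pH 7.4. […] Stopped with LaCl3/sodium acetate pH 4.0 to precipitate unreacted substrate, then filtered; adenosine in the filtrate counted by scintillation. Ki derived from IC50 by Cheng–Prusoff.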

[14] = biological target: T2, 5'-nucleotidase; assay: Inhibition of human CD73
[15] = Metabolic stability in rat liver microsomes assessed as compound degradation at 200 uM after 30 mins in presence of NADPH regenerative system at 37 degC by LC-MS analysis; format: ADME, Microsome; details: read-out: Drug degradation
Method in brief: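 Rat liver microsomes (2 mg) incubated with compound at 200 μM in 2 mL at 37 °C for various times. Stopped with ice-cold acetonitrile and centrifuged. Supernatant analysed by LC-MS as percentage remaining. Three separate experiments in duplicate.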

Chain of P2Y purinoceptor 12 (Homo sapiens) (Q9H244 whole entry): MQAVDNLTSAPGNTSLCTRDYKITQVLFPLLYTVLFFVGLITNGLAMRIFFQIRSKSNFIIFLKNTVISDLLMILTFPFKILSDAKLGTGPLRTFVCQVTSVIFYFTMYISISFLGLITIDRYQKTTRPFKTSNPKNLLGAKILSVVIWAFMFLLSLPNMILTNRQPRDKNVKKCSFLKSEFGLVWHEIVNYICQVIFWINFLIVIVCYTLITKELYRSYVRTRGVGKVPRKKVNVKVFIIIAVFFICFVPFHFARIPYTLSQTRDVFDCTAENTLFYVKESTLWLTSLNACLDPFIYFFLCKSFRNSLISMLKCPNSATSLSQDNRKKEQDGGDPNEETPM
T2 sequence (P21589 whole entry): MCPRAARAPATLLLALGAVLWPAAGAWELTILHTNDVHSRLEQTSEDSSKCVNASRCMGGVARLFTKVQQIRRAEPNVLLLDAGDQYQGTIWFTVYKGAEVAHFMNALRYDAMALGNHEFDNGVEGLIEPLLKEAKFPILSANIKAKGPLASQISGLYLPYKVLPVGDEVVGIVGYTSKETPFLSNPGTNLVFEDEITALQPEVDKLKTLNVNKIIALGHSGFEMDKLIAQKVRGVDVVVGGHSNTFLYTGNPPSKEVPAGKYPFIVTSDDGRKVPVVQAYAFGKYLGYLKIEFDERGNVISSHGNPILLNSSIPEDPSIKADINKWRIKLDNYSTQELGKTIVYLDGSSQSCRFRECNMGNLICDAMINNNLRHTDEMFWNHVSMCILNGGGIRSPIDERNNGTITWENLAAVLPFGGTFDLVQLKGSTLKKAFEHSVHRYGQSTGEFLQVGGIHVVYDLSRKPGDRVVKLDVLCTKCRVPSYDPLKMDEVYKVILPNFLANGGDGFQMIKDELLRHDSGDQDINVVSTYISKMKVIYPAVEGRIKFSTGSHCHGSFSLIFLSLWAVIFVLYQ
Chain of P2Y purinoceptor 1 (Homo sapiens) (P47900 whole entry): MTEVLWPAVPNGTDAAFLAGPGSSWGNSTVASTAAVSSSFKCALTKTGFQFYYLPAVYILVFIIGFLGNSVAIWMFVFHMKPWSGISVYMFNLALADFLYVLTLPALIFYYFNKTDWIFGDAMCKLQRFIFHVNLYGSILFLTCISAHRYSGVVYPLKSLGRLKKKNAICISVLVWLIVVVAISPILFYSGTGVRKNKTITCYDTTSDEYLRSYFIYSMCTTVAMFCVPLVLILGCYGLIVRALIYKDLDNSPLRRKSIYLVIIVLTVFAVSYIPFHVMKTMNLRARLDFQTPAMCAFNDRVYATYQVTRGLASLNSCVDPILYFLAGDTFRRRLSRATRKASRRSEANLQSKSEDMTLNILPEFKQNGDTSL

SMILES	Ki [1]	Ki [2]	Ki [3]	inhibition [5]	Activity [6]	inhibition [7]	inhibition [8]	Activity [9]	also measured
Nc1nc(N2CCNCC2)nc2c1ncn2[C@@H]1O[C@H](COP(=O)(O)CP(=O)(O)O)[C@@H](O)[C@H]1O	2290 nM	238 nM	184 nM						Ratio Ki [4]: 12.5
Nc1nc(N)c2ncn([C@@H]3O[C@H](COP(=O)(O)CP(=O)(O)O)[C@@H](O)[C@H]3O)c2n1	90.6 nM	35.7 nM	38.8 nM						
Nc1nc(=O)[nH]c2c1ncn2[C@@H]1O[C@H](COP(=O)(O)CP(=O)(O)O)[C@@H](O)[C@H]1O	326 nM								
Nc1nc(Cl)nc2c1ncn2[C@@H]1O[C@H](COP(=O)(O)CP(=O)(O)O)[C@@H](O)[C@H]1O	18.6 nM	4.57 nM	5.93 nM	inactive	inactive	inactive	inactive	inactive	
Nc1nc(I)nc2c1ncn2[C@@H]1O[C@H](COP(=O)(O)CP(=O)(O)O)[C@@H](O)[C@H]1O	15.1 nM	3.33 nM	3.59 nM	inactive		inactive	inactive		remaining at 2 h, 200 µM [10]: 100%; metabolised at 2 h, 200 µM [11]: < 40%; metabolised at 5 h, 200 µM [12]: < 25%
Nc1nc(Cl)c2ncn([C@@H]3O[C@H](COP(=O)(O)CP(=O)(O)O)[C@@H](O)[C@H]3O)c2n1	268 nM	32.2 nM	23.6 nM	inactive	inactive	inactive	inactive	inactive	Ratio Ki [4]: 6.3
Nc1ncnc2c1ncn2[C@@H]1O[C@H](COP(=O)(O)OP(=O)(O)O)[C@@H](O)[C@H]1O					Active			Active	
Nc1nc(SCCC2CCCCC2)nc2c1ncn2[C@@H]1O[C@H](COP(=O)(O)CP(=O)(O)O)[C@@H](O)[C@H]1O	56.6 nM	49.1 nM	46.9 nM	inactive	inactive	inactive	inactive	inactive	
Nc1nc2c(ncn2[C@@H]2O[C@H](COP(=O)(O)CP(=O)(O)O)[C@@H](O)[C@H]2O)c(=O)[nH]1 [PHOSPHOMETHYLPHOSPHONIC ACID GUANOSYL ESTER]	1110 nM	255 nM	410 nM						
C=CCSc1nc(N)c2ncn([C@@H]3O[C@H](COP(=O)(O)CP(=O)(O)O)[C@@H](O)[C@H]3O)c2n1	65.7 nM	65.4 nM	61.9 nM						
NNc1nc(N)c2ncn([C@@H]3O[C@H](COP(=O)(O)CP(=O)(O)O)[C@@H](O)[C@H]3O)c2n1	116 nM	15.4 nM	15.5 nM						Ratio Ki [4]: 7.5
CN(Cc1ccccc1)c1nc(Cl)nc2c1ncn2[C@@H]1O[C@H](COP(=O)(O)CP(=O)(O)O)[C@@H](O)[C@H]1O									Ki [13]: 0.746 nM; Ki [14]: 0.318 nM
Nc1ncnc2c1ncn2[C@@H]1O[C@H](COP(=O)(O)CP(=O)(O)O)[C@@H](O)[C@H]1O [PHOSPHOMETHYLPHOSPHONIC ACID ADENOSYL ESTER]	197 nM	207 nM			Active			Active	metabolised at 0.5 h, 200 µM [15]: 100%; metabolised at 5 h, 200 µM [12]: ≤ 50%
